In ChEMBL document CHEMBL1128714, “Synthesis and anti-HIV activity of 1,1'-dideoxygossypol and related compounds” (J Med Chem, 1995) one finds TC and EC50 data, which are given here for four compounds.

Assay [1] deals with HeLa. Description: Highest concentration at which no visible changes in cell morphology or monolayer adhesion was detected. Format: functional, Homo sapiens.
Assay [2] has as its system HeLa. The assay can be described thus: Compound was evaluated for the anti HIV activity in HT46c (HeLaT4+) cells as host cells for H9/HIV-IIIB strain of the HIV-1 virus; anti HIV activity masked by cytotoxicity. Format: functional, cell-based, Homo sapiens.
Assay [3] deals with HeLa. The assay can be described thus: Compound was evaluated for the anti HIV activity in HT46c (HeLaT4+) cells as host cells for H9/HIV-IIIB strain of the HIV-1 virus. The class given is functional, cell-based. Particulars: Homo sapiens. In a few lines:
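HT46c (HeLaT4+) cells were plated at 5×10^4 cells/well in RPMI 1640 with 10% FBS and attached overnight. They were infected with HIV-1 H9/HIV-IIIB at an input giving 100–200 foci/well in positive controls by day 3. Compound was tested at 0.01, 0.1, 1.0, 5.0 and 20 μM for 3 days at 37 °C, 5% CO2. Foci were counted by focal immunoassay on methanol-fixed monolayers, and EC50 was derived.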

Take `Cc1ccc2c(C(=O)O)c(O)c(O)c(C(C)C)c2c1`: the TC in assay [1] is greater than 20 µM.
In general, EC50 refers to the concentration at which the effect is half-maximal. High values mean a need for much substance, low ones an effect from little substance. With `Cc1cc2c(C(C)C)c(O)c(O)c(C=O)c2cc1-c1cc2c(C=O)c(O)c(O)c(C(C)C)c2cc1C`, the half-maximal effective concentration (EC50) result in assay [2] is “anti HIV activity masked by cytotoxicity”. Also, the TC in assay [1] is greater than 1 µM.
Consider `Cc1cc2c(C(C)C)c(O)c(O)c(C(=O)O)c2cc1-c1cc2c(C(=O)O)c(O)c(O)c(C(C)C)c2cc1C`, for which a half-maximal effect in assay [3] (EC50) was put at 0.7 µM. For the same compound, the TC in assay [1] was greater than 5 µM.
For `Cc1ccc2c(C=O)c(O)c(O)c(C(C)C)c2c1` the same measures were 20 µM and greater than 1 µM.
